Compound activity deposited in PubChem by SRMLSC.
Fibroblast inh – blocks proliferation of human lung fibroblasts. LL 47 human lung fibroblast viability, ATP luminescence; active compounds read low. viability, % at 10 µM. hit rate 1.1% among 85,000;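 active = viability at or below 50% in the single dose screen; inactive = viability above 50%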;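 note: compound exposure lasted 72 h before the ATP readout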
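Test system: LL 47 human lung fibroblasts / Incubation: 72 h compound exposure at 37 °C after overnight plating / Technique: luminescent ATP detection, CellTiter-Glo / Compound dosing: 0.1% DMSO in all compound wells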
HUVEC inhibit – inhibitors of human endothelial cell proliferation. HUVEC proliferation, CellTiter-Glo luminescence, 72 h; active compounds read low. viability, % at 10 µM (by protocol). hit rate 1.1% among 86,000;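 active = viability at or below 30%; inactive = viability above 30%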
PTEN del growth – PTEN-deleted cell growth suppression. HCT116 PTEN-null viability, CellTiter-Glo, 60 h; active compounds read low. viability, % at 10 µM. hit rate 1.2% among 140,000. AID 827;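 active = viability at or below a set limit, 4 SD under the median of all tested compounds, cut at about 3.7% in these data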;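 note: PTEN knockout HCT116 line with beta catenin targeted HCT116 as companion control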
H69AR inhibit – growth inhibitors of human H69AR lung tumor cells; AID 598; hit rate 6% among 85,000; viability, % at 10 µM; H69AR lung tumor viability, ATP luminescence, 72 h; active compounds read low;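 active = viability at or below 40%; inactive = viability above 40%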;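 note: multidrug resistant small cell line overexpressing MRP-1 efflux transporter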
bCat KO growth – beta-catenin-lacking colon tumor cell growth suppression; HCT116 beta-catenin knockout viability, CellTiter-Glo, 60 h; active compounds read low; viability, % at 10 µM; hit rate 1.5% among 140,000; AID 818;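 active = viability at or under a set limit, the compound median less 4 SD, cut at about 6% in these data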
Of the large screens only hits and unclear results are named; the others gave an inactive call. The sample as a whole holds a higher share of hits than the screen did.

COc1ccc(NC(=O)c2cc([N+](=O)[O-])nn2Cc2ccccc2)c(C)c1	none (no result: Fibroblast inh, HUVEC inhibit, H69AR inhibit)
COc1ccc(OC)c(S(=O)(=O)N(C)CC(=O)N2CCN(c3ccc(F)cc3)CC2)c1	Fibroblast inh 18
CCOC(=O)C1CCCN(C(=O)c2sc3nc(-c4ccc(F)cc4)cn3c2C)C1 (stereo not drawn)	none
Cc1cc(NC(=O)CCC2CCCC2)no1	none
Cc1cc(C(=O)N2CCc3ccccc32)n(-c2ccccc2)n1	H69AR inhibit 22
Cc1cc2ncn(C(=O)N3CCC(C)CC3)c2cc1C	PTEN del growth 0.7, bCat KO growth 0.6
CC(C)NC(=O)c1sc2nc(-c3cccs3)cc(-c3cccs3)c2c1N	none
COc1ccc(CC(=O)Nc2ccc(-c3nc4cc(C)ccc4o3)c(O)c2)cc1OC	Fibroblast inh 40.0
CCc1ccc2[nH]c(=O)c(CN(Cc3nnnn3C3CCCC3)C3CCCCC3)cc2c1	PTEN del growth 1.6, H69AR inhibit 12, bCat KO growth 1.8 (no result: Fibroblast inh)
Brc1ccc(-c2nc3ncccn3c2NC2CCCCC2)o1	none
CCOc1ccccc1N/C(=N/c1nc(C)cc(C)n1)NC(=O)Nc1ccc(Cl)c(Cl)c1	none (no result: Fibroblast inh, HUVEC inhibit, H69AR inhibit)
Cn1cccc1-c1nc2ccc(NC(=O)c3ccc([N+](=O)[O-])cc3)cc2[nH]1	H69AR inhibit 33
O=C(OCC(=O)N1CCN(C(=O)c2ccco2)CC1)c1ccccc1C(=O)c1ccccc1	none
Cc1ccc(OC(=S)Nc2ccc(F)cc2)cc1	none
CCOC(=O)C1=C(N)n2c(s/c(=C/c3ccccc3)c2=O)=C(C(=O)OCC)C1c1ccccc1 (stereo not drawn)	H69AR inhibit 9.5
CC(O)CN1C(=O)C(CC(=O)Nc2ccc(Cl)cc2)SC1=Nc1ccccc1 (stereo not drawn)	H69AR inhibit 39
CCOC(=O)c1[nH]c(C)c(/C(O)=C2\C(=O)C(=O)N(CCN3CCOCC3)C2c2cccs2)c1C (stereo not drawn)	H69AR inhibit 33
Nc1c(C(=O)Nc2nc3ccccc3s2)sc2nc(-c3cccs3)ccc12	PTEN del growth 0.1, bCat KO growth -0.1 (no result: Fibroblast inh, HUVEC inhibit, H69AR inhibit)
CCOc1cc2[nH]c(=O)n(CCCCCC(=O)NCc3ccco3)c(=O)c2cc1OCC	none
COc1cccc2c(=O)c(SC(F)(F)C(F)C(F)(F)F)c(C)[nH]c12 (stereo not drawn)	H69AR inhibit 17
COC(=O)c1ccccc1NC(=O)c1cc(-c2cccs2)on1	HUVEC inhibit 25, H69AR inhibit 11
CCOC(=O)C1=C(C)OC(N)=C(C#N)C1c1c(C)nn(-c2ccccc2)c1Cl (stereo not drawn)	none (no result: H69AR inhibit)
Cc1cc(C(=O)CSc2nc3ccccc3n2CCC#N)c(C)n1Cc1cccs1	H69AR inhibit 17
Cc1nn(CC(=O)Nc2ccc(Cl)cn2)c(C)c1Br	none (no result: Fibroblast inh, HUVEC inhibit, H69AR inhibit)
CC(=O)Nc1ccccc1/C=C/c1ccc2c(C)ccc(O)c2n1	none (no result: Fibroblast inh, HUVEC inhibit, H69AR inhibit)
COc1ccc(C(=O)NCC(O)COc2ccc(C(C)(C)C)cc2)cc1[N+](=O)[O-] (stereo not drawn)	none (no result: Fibroblast inh, HUVEC inhibit, H69AR inhibit)
CCc1ccccc1NC(=O)CN(C)C(=O)CSc1nn(-c2ccc(F)cc2)c(=S)s1	none (no result: Fibroblast inh, HUVEC inhibit, H69AR inhibit)
Nc1nonc1-c1nc2ccccc2n1Cc1ccc(F)cc1Cl	H69AR inhibit 39
CCCn1c(=O)c2ccccc2n2c(SCc3nc4ccccc4s3)nnc12	H69AR inhibit 30.6 (no result: Fibroblast inh)
Cc1ccc(S(=O)(=O)N2CCC(=O)N(CCO)CC2)cc1	none (no result: Fibroblast inh, HUVEC inhibit, H69AR inhibit)
N#C/C(=C\Nc1ccccc1O)c1nc2ccccc2o1	none (no result: Fibroblast inh, HUVEC inhibit, H69AR inhibit)
O=C(CCCSc1nc2ccccc2[nH]1)NCc1ccc(Cl)cc1	none (no result: Fibroblast inh, HUVEC inhibit, H69AR inhibit)
Cc1ccccc1-c1nc(-c2ccc(NC(=O)c3ccc4c(c3)OCO4)cc2)no1	Fibroblast inh 20, H69AR inhibit 28
Cc1cnnn1-c1ccc(C(=O)CCl)cc1	H69AR inhibit 0.0
COc1ccc2c(CC(=O)OCC(=O)Nc3sc4c(c3C#N)CCC(C)C4)coc2c1 (stereo not drawn)	none (no result: Fibroblast inh, HUVEC inhibit, H69AR inhibit)
CCOC(=O)c1oc2ccccc2c1NC(=O)c1ccc2c(c1)OCO2	none
CCCCN(CC)c1nc(-c2ccncc2)nc2ccccc12	H69AR inhibit 20
CCOc1cc(/C=C2\CCCC(C(=O)C(F)(F)F)=C2O)ccc1O	none (no result: Fibroblast inh, HUVEC inhibit, H69AR inhibit)
Cn1ncc(N=Cc2ccccc2O)c1C(=O)Nc1ccccc1	H69AR inhibit 36.8 (no result: PTEN del growth)
COC(=O)c1ccc2c(=O)[nH]c(CN3c4ccccc4CC3C)nc2c1 (stereo not drawn)	none
O=C1C=CCC(/C=C/c2ccccc2)O1 (stereo not drawn)	bCat KO growth 4.3 (no result: Fibroblast inh, HUVEC inhibit, H69AR inhibit)
OCCNc1c2ccccc2nc2c(F)c(F)c(F)c(F)c12	PTEN del growth 1.1, bCat KO growth 1.5 (no result: Fibroblast inh, HUVEC inhibit, H69AR inhibit)
Cc1cc2oc3c(c(=O)c2cc1C)C(c1cccc(Br)c1)N(Cc1ccco1)C3=O (stereo not drawn)	PTEN del growth 1.4, H69AR inhibit 4.5, bCat KO growth 1.8
COCCn1c(SCC(=O)Nc2ccc(NC(=O)c3ccco3)c(OC)c2)nc2ccccc2c1=O	H69AR inhibit 31
Cc1cc(C)c(C(=O)CSc2nnc(-c3ccccc3Br)o2)cc1C	none
CCOc1cc(/C=N\NC(=O)Cn2nc([N+](=O)[O-])cc2C)ccc1OCc1cccc2ccccc12	H69AR inhibit 16.4
COc1cc(C(=O)Oc2ccccc2/C=N/NC(=O)c2ccc(Cl)cc2)cc(OC)c1OC	none (no result: Fibroblast inh, HUVEC inhibit, H69AR inhibit)
CC1Cc2ccccc2N1Cc1nc2cc(Cl)ccc2c(=O)[nH]1 (stereo not drawn)	H69AR inhibit 25.3
COc1cc([N+](=O)[O-])ccc1NC(=S)Nc1cc(C(=O)OC(C)C)cc(C(=O)OC(C)C)c1	none (no result: Fibroblast inh, HUVEC inhibit, H69AR inhibit)
Cn1cccc1/C=C1\SC(=O)N(c2ccc(O)cc2)C1=O	none (no result: Fibroblast inh, HUVEC inhibit, H69AR inhibit)
CCn1c(SCC(=O)N/N=C/c2c[nH]c3ccccc23)nnc1-c1ccc(C(C)(C)C)cc1	none (no result: Fibroblast inh, HUVEC inhibit, H69AR inhibit)
COC(=O)Nc1ccc(S(=O)(=O)N2c3ccccc3CCC2C)cc1 (stereo not drawn)	Fibroblast inh 49, H69AR inhibit 16
COc1ccc(C2C(C(=O)O)CCC(=O)N2c2ccc(OC)cc2)cc1 (stereo not drawn)	none
COC(=O)[C@@H]1CC[C@H](C)[C@@H](c2ccc(C)cc2)N1C(=O)c1ccc(/C=N/O[C@@H](C)CN2CCCCc3nc(C)c(C)cc32)cc1	bCat KO growth 5.9 (no result: Fibroblast inh, HUVEC inhibit, H69AR inhibit)
CCOc1ccccc1NC(=O)/C=C/c1ccccc1[N+](=O)[O-]	none (no result: Fibroblast inh, HUVEC inhibit, H69AR inhibit)
CCOC(=O)c1[nH]c2cc(OC)c(OC)cc2c1NC(=O)c1ccc2c(c1)OCO2	H69AR inhibit 26
CC(=O)N/C(=C/c1ccc2c(c1)OCO2)C(=O)NCC(=O)O	none (no result: Fibroblast inh, HUVEC inhibit, H69AR inhibit)
C=CCn1c(SCc2csc(C)n2)nc2sc3c(c2c1=O)CCC(C)C3 (stereo not drawn)	H69AR inhibit 31
CC(=Nc1ccccc1)C1=C(O)COC1=O	none
Cc1cc2ncn(C(=O)c3ccc4c(c3)OCO4)c2cc1C	none
COc1cc(-c2nnc3sc(-c4cccs4)nn23)cc(OC)c1OC	PTEN del growth 3.0, H69AR inhibit 21, bCat KO growth 4.0
COc1ccc(/C(N)=N/OC(=O)C2CCC(=O)N2S(=O)(=O)c2ccc(C)cc2)cc1OC (stereo not drawn)	none (no result: Fibroblast inh, HUVEC inhibit, H69AR inhibit)
Cc1ccccc1-c1nc2sc3c(c2c(=O)n1N)CCCC3	none
COc1cccc(OCc2nc3ncc(Br)cc3[nH]2)c1	Fibroblast inh 47, H69AR inhibit 25
